According to ChEMBL document CHEMBL4311956, “A Qualified Success: Discovery of a New Series of ATAD2 Bromodomain Inhibitors with a Novel Binding Mode Using High-Throughput Screening and Hit Qualification” (J Med Chem, 2019):
pIC50: −log10 of the molar value.

Key:
[1] = target: Bromodomain-containing protein 7 (Homo sapiens, UniProt Q9NPI1); test: Inhibition of BRD7 (unknown origin) by TR-FRET assay
[2] = target: T1, ATPase family AAA domain-containing protein 2 (Homo sapiens, UniProt Q6PL18); test: Displacement of SGRG-K(Ac)-GG-K(Ac)-GLG-K(Ac)-GGAKRHRKV-biotin) from His6/FLAG-tagged TEV fused ATAD2 bromodomain (981 to 1121 residues) (unknown origin) expressed in Escherichia coli BL21(DE3) cells after 30 mins by TR-FRET assay
T1 sequence (Q6PL18 whole entry): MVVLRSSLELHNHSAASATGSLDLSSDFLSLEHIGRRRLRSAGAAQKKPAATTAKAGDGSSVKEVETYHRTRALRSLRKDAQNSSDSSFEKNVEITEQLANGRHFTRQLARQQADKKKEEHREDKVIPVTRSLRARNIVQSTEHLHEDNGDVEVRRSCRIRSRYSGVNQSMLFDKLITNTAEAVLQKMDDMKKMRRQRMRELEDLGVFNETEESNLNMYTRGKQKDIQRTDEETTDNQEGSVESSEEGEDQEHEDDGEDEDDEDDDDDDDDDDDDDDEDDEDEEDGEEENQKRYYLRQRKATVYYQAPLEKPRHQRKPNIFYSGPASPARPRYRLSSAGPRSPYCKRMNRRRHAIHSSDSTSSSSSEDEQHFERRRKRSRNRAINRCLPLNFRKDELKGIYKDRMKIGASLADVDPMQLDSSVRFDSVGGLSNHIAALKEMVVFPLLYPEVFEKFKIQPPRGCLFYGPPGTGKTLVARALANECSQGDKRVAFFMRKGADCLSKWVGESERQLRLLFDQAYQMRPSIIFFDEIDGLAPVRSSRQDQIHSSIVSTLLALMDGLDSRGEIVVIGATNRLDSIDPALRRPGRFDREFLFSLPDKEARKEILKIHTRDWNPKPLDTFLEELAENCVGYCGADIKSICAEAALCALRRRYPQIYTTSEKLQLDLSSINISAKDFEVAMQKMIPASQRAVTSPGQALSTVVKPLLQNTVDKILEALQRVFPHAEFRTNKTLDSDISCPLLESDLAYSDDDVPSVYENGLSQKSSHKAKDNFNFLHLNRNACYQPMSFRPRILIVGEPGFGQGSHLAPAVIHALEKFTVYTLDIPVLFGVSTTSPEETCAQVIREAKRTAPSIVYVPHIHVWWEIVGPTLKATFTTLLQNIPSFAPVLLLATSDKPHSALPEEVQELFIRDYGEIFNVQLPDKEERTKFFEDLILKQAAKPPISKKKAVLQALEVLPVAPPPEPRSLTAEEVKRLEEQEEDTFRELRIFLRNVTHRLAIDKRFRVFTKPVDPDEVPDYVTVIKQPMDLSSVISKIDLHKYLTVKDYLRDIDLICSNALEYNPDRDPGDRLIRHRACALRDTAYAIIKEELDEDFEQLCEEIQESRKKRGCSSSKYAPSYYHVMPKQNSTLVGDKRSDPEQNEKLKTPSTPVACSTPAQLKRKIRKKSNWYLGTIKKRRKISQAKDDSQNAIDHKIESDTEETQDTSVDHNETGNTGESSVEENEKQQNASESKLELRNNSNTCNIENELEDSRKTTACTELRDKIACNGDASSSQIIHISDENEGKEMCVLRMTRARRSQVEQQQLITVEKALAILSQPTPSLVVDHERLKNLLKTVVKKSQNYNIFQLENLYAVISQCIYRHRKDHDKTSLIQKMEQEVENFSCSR

[3] = target: Bromodomain-containing protein 4 (Homo sapiens, UniProt O60885, Y390A); test: Displacement of Alexa Fluor 647 labelled ligand from His6-tagged BRD4 BD1 (1 to 477 residues)/BD2 Y390A mutant (unknown origin) after 30 mins by TR-FRET assay
Outline: (§1)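 BET selectivity by TR-FRET fluoroligand displacement. Uses tandem BET bromodomain constructs carrying a mutation in the non-assayed bromodomain.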

[4] = target: Bromodomain-containing protein 4 (Homo sapiens, UniProt O60885, Y97A); test: Displacement of Alexa Fluor 647 labelled ligand from His6-tagged BRD4 BD2 (1 to 477 residues)/BD1 Y97A mutant (unknown origin) after 30 mins by TR-FRET assay; outline: as §1
[5] = target: ATPase family AAA domain-containing protein 2B (Homo sapiens, UniProt Q9ULI0); test: Displacement of biotinylated H4 peptide from ATAD2B bromodomain (unknown origin) by TR-FRET assay
[6] = target: Bromodomain-containing protein 2 (Homo sapiens, UniProt P25440, Y113A); test: Displacement of Alexa Fluor 647 labelled ligand from His6-tagged BRD2 BD2 (1 to 473 residues)/BD1 Y113A mutant (unknown origin) after 30 mins by TR-FRET assay; outline: as §1
[7] = target: Bromodomain-containing protein 3 (Homo sapiens, UniProt Q15059, Y348A); test: Displacement of Alexa Fluor 647 labelled ligand from His6-tagged BRD3 BD1(1 to 435 residues)/BD2 Y348A mutant (unknown origin) after 30 mins by TR-FRET assay; outline: as §1
[8] = target: Bromodomain-containing protein 3 (Homo sapiens, UniProt Q15059, Y73A); test: Displacement of Alexa Fluor 647 labelled ligand from His6-tagged BRD3 BD2(1 to 435 residues)/BD1 Y73A mutant (unknown origin) after 30 mins by TR-FRET assay; outline: as §1
[9] = target: Bromodomain testis-specific protein (Homo sapiens, UniProt Q58F21, Y66A); test: Displacement of Alexa Fluor 647 labelled ligand from His6/FLAG-tagged TEV fused BRDT BD2(1 to 397 residues)/[…] mutant (unknown origin) after 30 mins by TR-FRET assay; outline: as §1
[10] = target: Bromodomain-containing protein 1 (Homo sapiens, UniProt O95696); test: Inhibition of BRPF2 (unknown origin) by TR-FRET assay
[11] = target: Bromodomain and PHD finger-containing protein 3 (Homo sapiens, UniProt Q9ULD4); test: Inhibition of BRPF3 (unknown origin) by TR-FRET assay
[12] = target: Transcription initiation factor TFIID subunit 1 (Homo sapiens, UniProt P21675); test: Inhibition of TAF1 BD2 (unknown origin) by TR-FRET assay
Homo sapiens [13] = organism: Homo sapiens; test: Selectivity ratio, ratio of inhibition of CECR2 (unknown origin) to displacement of SGRG-K(Ac)-GG-K(Ac)-GLG-K(Ac)-GGAKRHRKV-biotin) from His6/FLAG-tagged TEV fused ATAD2 bromodomain (981 to 1121 residues) expressed in Escherichia coli BL21(DE3) cells
Homo sapiens [14] = organism: Homo sapiens; test: Selectivity ratio, ratio of inhibition of BRPF3 (unknown origin) to displacement of SGRG-K(Ac)-GG-K(Ac)-GLG-K(Ac)-GGAKRHRKV-biotin) from His6/FLAG-tagged TEV fused ATAD2 bromodomain (981 to 1121 residues) expressed in Escherichia coli BL21(DE3) cells
Homo sapiens [15] = organism: Homo sapiens; test: Selectivity ratio, ratio of inhibition of TAF1 BD2 (unknown origin) to Displacement of biotinylated H4 peptide from ATAD2B bromodomain (unknown origin) by TR-FRET assay

Chain of Bromodomain-containing protein 7 (Q9NPI1 whole entry, the tested form may be a part): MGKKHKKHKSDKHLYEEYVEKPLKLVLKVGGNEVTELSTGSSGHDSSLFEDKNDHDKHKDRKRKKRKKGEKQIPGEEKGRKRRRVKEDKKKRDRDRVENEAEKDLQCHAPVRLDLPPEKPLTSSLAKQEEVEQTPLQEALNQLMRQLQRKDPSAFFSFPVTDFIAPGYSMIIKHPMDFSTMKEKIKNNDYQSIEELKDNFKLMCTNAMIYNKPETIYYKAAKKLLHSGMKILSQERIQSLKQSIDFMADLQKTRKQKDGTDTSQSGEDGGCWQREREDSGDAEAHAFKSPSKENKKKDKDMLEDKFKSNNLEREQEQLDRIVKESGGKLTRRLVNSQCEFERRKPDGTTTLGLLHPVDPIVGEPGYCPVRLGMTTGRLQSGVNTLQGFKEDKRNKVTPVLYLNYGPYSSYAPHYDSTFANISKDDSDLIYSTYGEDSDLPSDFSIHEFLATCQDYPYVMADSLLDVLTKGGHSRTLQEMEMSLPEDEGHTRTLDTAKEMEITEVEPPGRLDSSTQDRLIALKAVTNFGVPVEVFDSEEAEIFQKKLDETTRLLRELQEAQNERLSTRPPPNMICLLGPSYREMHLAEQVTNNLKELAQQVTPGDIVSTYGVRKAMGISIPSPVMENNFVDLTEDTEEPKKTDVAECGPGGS
Chain of Bromodomain and PHD finger-containing protein 3 (Q9ULD4 whole entry): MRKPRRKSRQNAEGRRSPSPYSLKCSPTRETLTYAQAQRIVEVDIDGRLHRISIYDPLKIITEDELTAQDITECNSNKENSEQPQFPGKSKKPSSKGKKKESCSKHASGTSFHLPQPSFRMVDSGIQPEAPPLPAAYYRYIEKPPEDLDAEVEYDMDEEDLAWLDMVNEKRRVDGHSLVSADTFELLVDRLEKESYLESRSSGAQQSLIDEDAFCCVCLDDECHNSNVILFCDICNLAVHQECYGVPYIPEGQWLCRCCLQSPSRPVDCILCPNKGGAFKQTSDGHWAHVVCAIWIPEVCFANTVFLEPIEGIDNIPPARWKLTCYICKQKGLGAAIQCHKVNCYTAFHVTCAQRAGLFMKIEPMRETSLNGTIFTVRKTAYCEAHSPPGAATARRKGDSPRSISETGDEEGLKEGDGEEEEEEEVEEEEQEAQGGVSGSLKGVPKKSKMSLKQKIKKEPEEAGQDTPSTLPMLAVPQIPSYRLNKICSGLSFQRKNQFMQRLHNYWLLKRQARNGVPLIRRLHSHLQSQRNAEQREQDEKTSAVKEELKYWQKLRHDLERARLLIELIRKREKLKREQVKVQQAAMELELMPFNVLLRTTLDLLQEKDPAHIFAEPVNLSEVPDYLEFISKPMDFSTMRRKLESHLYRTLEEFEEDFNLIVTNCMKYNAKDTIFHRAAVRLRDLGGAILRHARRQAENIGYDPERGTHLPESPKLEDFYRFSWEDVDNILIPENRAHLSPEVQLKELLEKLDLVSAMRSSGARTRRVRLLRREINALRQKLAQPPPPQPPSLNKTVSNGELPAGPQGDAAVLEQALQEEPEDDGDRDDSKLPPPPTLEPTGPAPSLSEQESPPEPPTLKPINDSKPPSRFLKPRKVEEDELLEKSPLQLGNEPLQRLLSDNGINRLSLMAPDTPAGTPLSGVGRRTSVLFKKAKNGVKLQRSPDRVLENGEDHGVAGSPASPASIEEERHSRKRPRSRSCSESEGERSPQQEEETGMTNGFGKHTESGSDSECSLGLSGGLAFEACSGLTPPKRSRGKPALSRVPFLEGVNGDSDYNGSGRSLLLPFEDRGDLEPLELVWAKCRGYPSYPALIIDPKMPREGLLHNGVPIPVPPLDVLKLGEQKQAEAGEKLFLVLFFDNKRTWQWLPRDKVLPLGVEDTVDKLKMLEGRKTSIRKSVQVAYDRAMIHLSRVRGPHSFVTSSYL
Chain of Bromodomain-containing protein 3 (Homo sapiens, UniProt Q15059, Y73A) (Q15059 2-726 Y73A limits assumed): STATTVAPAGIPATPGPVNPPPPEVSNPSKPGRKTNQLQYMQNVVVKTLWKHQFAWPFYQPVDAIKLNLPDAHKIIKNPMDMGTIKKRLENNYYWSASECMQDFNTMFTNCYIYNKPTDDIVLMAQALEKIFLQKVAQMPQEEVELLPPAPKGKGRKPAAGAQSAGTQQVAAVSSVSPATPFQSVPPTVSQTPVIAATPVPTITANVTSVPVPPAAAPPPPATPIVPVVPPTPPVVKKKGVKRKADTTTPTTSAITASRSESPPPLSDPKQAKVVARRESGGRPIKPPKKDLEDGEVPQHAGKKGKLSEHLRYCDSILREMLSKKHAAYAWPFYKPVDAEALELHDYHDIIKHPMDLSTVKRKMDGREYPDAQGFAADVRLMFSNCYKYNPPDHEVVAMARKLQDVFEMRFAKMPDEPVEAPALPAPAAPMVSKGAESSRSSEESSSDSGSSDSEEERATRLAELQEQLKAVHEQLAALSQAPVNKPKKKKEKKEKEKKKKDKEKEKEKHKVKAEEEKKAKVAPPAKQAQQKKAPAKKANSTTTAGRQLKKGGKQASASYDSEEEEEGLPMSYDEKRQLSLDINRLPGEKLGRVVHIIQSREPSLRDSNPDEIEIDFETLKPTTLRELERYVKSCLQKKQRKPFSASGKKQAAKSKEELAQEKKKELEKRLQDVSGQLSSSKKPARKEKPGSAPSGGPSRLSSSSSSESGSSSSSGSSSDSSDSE
Chain of Bromodomain-containing protein 2 (P25440 whole entry Y113A, the tested form may be a part): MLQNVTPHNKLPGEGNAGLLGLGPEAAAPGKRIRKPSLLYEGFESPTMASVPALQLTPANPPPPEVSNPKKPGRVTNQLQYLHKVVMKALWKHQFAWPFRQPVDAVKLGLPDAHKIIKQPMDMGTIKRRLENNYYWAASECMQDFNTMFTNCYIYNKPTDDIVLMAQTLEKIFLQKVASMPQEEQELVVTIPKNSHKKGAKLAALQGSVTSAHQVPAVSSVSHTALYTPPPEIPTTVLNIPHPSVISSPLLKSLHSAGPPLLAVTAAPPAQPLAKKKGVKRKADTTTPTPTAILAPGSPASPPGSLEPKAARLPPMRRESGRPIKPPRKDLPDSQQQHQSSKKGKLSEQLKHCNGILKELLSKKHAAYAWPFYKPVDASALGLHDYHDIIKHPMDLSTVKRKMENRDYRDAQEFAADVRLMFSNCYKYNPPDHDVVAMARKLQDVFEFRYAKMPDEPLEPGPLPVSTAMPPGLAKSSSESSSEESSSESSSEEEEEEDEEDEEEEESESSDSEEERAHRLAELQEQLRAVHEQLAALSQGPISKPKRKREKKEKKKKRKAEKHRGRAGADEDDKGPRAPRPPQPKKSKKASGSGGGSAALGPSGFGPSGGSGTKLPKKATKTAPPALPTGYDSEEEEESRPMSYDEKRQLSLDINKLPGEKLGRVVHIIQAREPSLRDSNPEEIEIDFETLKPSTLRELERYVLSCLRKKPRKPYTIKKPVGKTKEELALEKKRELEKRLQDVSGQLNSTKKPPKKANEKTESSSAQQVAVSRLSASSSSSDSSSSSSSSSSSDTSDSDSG
Chain of Bromodomain-containing protein 1 (O95696 whole entry): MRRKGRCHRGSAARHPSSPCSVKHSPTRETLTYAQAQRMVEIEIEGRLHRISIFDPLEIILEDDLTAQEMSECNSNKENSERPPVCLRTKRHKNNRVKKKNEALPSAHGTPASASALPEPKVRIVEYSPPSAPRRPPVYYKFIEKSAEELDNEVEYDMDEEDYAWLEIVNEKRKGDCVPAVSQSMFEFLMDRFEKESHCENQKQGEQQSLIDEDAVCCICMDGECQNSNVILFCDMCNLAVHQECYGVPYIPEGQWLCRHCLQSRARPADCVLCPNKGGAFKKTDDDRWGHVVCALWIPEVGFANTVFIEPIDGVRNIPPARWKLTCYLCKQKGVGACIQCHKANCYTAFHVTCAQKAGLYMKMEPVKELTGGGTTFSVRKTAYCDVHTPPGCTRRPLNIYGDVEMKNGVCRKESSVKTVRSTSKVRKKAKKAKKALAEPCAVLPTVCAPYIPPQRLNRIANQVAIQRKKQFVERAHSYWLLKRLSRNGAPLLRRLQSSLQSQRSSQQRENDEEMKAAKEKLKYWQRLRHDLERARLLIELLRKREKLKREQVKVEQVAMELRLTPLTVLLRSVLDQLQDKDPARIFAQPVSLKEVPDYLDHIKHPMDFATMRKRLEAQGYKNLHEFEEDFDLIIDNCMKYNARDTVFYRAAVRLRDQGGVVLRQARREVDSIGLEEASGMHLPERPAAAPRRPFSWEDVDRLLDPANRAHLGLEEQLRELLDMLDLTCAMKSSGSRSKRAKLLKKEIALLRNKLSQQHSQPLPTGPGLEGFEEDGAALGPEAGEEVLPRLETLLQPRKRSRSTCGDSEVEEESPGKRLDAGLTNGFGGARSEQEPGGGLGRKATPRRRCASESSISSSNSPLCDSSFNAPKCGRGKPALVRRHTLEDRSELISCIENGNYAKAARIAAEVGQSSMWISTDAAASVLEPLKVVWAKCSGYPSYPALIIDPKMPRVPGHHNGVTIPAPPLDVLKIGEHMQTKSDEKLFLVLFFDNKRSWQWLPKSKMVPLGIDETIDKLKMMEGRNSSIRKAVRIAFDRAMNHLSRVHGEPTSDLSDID

CC1(C2CC2)NC(=O)N(CC(=O)Nc2ccc(Br)c(S(=O)(=O)N3CCCCC3)c2)C1=O (racemic)
pIC50 [1]: 4.20
pIC50 [2]: 6.50
pIC50 [3]: 4.30
pIC50 [4]: 4.70
pIC50 [5]: 6.30
pIC50 [6]: 4.70
pIC50 [7]: < 4.30
pIC50 [8]: 4.50
pIC50 [9]: 4.80
pIC50 [10]: 4.90
pIC50 [11]: 5.00
pIC50 [12]: 5.40
Selectivity ratio (Homo sapiens [13]): > 10
Selectivity ratio (Homo sapiens [14]): > 10
Selectivity ratio (Homo sapiens [15]): > 10
